Assay results published in ChEMBL document CHEMBL2311419, “Discovery of coumarin-dihydropyridine hybrids as bone anabolic agents” (J Med Chem, 2013).
Active and inactive are the calls of the source. The calls are words filed in the database; no cut-off is given here.

What was measured:
Calvarial osteoblast [1] = assay: Induction of mineralization in mouse calvarial osteoblasts assessed as increase of mineralized nodules formation measuring concentration required for maximum activity after 21 days by alizarin red-S staining based spectrophotometric analysis; type: functional
Mus musculus [2] = assay: Induction of new bone formation in ovariectomized BALB/c mouse model assessed as increase in mineral apposition rate at 10 mg/kg/day, po qd for 8 weeks by bone histomorphometry analysis (Rvb =0.11 um/day); type: functional
Mus musculus [3] = assay: Inhibition of osteoclastogenesis in ovariectomized BALB/c mouse model assessed as suppression of TRAP gene expression at 1 mg/kg/day, po qd for 8 weeks by qPCR analysis; type: functional, organism-based
Mus musculus [4] = assay: Induction of new bone formation in ovariectomized BALB/c mouse model assessed as increase in mineral apposition rate at 5 mg/kg/day, po qd for 8 weeks by bone histomorphometry analysis (Rvb =0.11 um/day); type: functional
Mus musculus [5] = assay: Induction of osteoblast differentiation in ovariectomized BALB/c mouse model assessed as upregulation of RUNX2 mRNA expression at 1 mg/kg/day, po qd for 8 weeks by qPCR analysis; type: functional, organism-based
Mus musculus [6] = assay: Antiosteoporotic activity in ovariectomized BALB/c mouse model assessed as restoration of ovariectomy-induced increase in trabecular separation at 5 mg/kg/day, po qd for 8 weeks (reference value: 0.99+/-0.08mm); type: functional, Trabecula
Mus musculus [7] = assay: Inhibition of bone turnover in ovariectomized BALB/c mouse model assessed as reduction in ovariectomy-induced serum osteocalcin levels at 1 to 5 mg/kg/day, po qd for 8 weeks by ELISA relative to control; type: functional, organism-based
[8] = Stimulation of alkaline phosphatase activity in mouse calvarial osteoblasts after 48 hrs by spectrophotometric analysis
Procedure, shortened: (§1)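 Calvarial osteoblasts were exposed to compounds over 1 pM to 1 µM. ALP activity was read spectrophotometrically as optical density at 405 nm. Results were expressed as % ALP activity, with EC50 and Emax derived from the concentration series.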

Calvarial osteoblast [9] = assay: Induction of osteoblastogenesis in mouse calvarial osteoblasts assessed as increase in COL1 expression at 100 pM to 10 nM by Western blotting analysis; type: functional, cell-based
Calvarial osteoblast [10] = assay: Induction of osteoblastogenesis in mouse calvarial osteoblasts assessed as increase in expression of ALP gene at 100 pM to 10 nM by qPCR analysis relative to control; type: functional
Mus musculus [11] = assay: Antiosteoporotic activity in ovariectomized BALB/c mouse model assessed as restoration of ovariectomy-induced reduction in trabecular number at 10 mg/kg/day, po qd for 8 weeks (reference value: 0.12+/-0.02 /mm); type: functional, Trabecula
Mus musculus [12] = organism: Mus musculus; assay: Stimulation of alkaline phosphatase activity in mouse calvarial osteoblasts at 1 pM to 1 uM after 48 hrs by spectrophotometric analysis; procedure, shortened: as §1
Mus musculus [13] = assay: Antiosteoporotic activity in ovariectomized BALB/c mouse model assessed as restoration of ovariectomy-induced increase in trabecular separation at 10 mg/kg/day, po qd for 8 weeks (reference value: 0.99+/-0.08mm); type: functional, Trabecula
Mus musculus [14] = assay: Antiosteoporotic activity in ovariectomized BALB/c mouse model assessed as restoration of ovariectomy-induced reduction in bone volume/trabecular volume at 10 mg/kg/day, po qd for 8 weeks (reference value: 0.45+/-0.07%); type: functional, Trabecula; parameters: scale not given: the % may be the effect or the level left
Mus musculus [15] = assay: Induction of new bone formation in ovariectomized BALB/c mouse model assessed as increase in bone formation rate at 5 mg/kg/day, po qd for 8 weeks by bone histomorphometry analysis (Rvb =0.10 um'3/um'2/day); type: functional
Mus musculus [16] = assay: Induction of osteoblast differentiation in ovariectomized BALB/c mouse model assessed as upregulation of RUNX2 mRNA expression po administered qd for 8 weeks by qPCR analysis; type: functional, organism-based
Mus musculus [17] = assay: Antiosteoporotic activity in ovariectomized BALB/c mouse model assessed as restoration of ovariectomy-induced increase in structural model index at 5 mg/kg/day, po qd for 8 weeks; type: functional, organism-based
Mus musculus [18] = assay: Induction of osteoblast differentiation in ovariectomized BALB/c mouse model assessed as upregulation of BMP2 mRNA expression po administered qd for 8 weeks by qPCR analysis; type: functional, organism-based
Mus musculus [19] = assay: Inhibition of osteoclastogenesis in ovariectomized BALB/c mouse model assessed as suppression of RANK gene expression at 1 mg/kg/day, po qd for 8 weeks by qPCR analysis; type: functional, organism-based
Calvarial osteoblast [20] = assay: Induction of osteoblastogenesis in mouse calvarial osteoblasts assessed as increase in RUNX2 expression at 100 pM to 10 nM by Western blotting analysis; type: functional, cell-based
Calvarial osteoblast [21] = assay: Induction of osteoblastogenesis in mouse calvarial osteoblasts assessed as increase in expression of osteocalcin gene at 100 pM by qPCR analysis relative to control; type: functional, cell-based
Calvarial osteoblast [22] = assay: Induction of mineralization in mouse calvarial osteoblasts assessed as increase of mineralized nodules formation at 100 pM after 21 days by alizarin red-S staining based spectrophotometric analysis; type: functional
Mus musculus [23] = assay: Antiosteoporotic activity in ovariectomized BALB/c mouse model assessed as restoration of ovariectomy-induced reduction in trabecular number at 5 mg/kg/day, po qd for 8 weeks (reference value: 0.12+/-0.02 /mm); type: functional, Trabecula
Mus musculus [24] = assay: Induction of new bone formation in ovariectomized BALB/c mouse model assessed as increase in bone formation rate at 10 mg/kg/day, po qd for 8 weeks by bone histomorphometry analysis (Rvb =0.10 um'3/um'2/day); type: functional
Mus musculus [25] = assay: Inhibition of osteoclastogenesis in ovariectomized BALB/c mouse model assessed as suppression of RANK gene expression at 5 to 10 mg/kg/day, po qd for 8 weeks by qPCR analysis; type: functional, organism-based
Mus musculus [26] = assay: Antiosteoporotic activity in ovariectomized BALB/c mouse model assessed as restoration of ovariectomy-induced reduction in trabecular number at 1 mg/kg/day, po qd for 8 weeks (reference value: 0.12+/-0.02 /mm); type: functional, Trabecula
Calvarial osteoblast [27] = assay: Induction of osteoblastogenesis in mouse calvarial osteoblasts assessed as increase in expression of BMP2 gene at 100 pM to 10 nM by qPCR analysis relative to control; type: functional
Calvarial osteoblast [28] = assay: Induction of proliferation of mouse calvarial osteoblasts at 1 pM to 1 uM after 48 hrs; type: functional, cell-based
Mus musculus [29] = assay: Induction of osteoblast differentiation in ovariectomized BALB/c mouse model assessed as upregulation of BMP2 mRNA expression at 1 mg/kg/day, po qd for 8 weeks by qPCR analysis; type: functional, organism-based
Mus musculus [30] = assay: Antiosteoporotic activity in ovariectomized BALB/c mouse model assessed as restoration of ovariectomy-induced increase in structural model index at 1 mg/kg/day, po qd for 8 weeks; type: functional, organism-based
Mus musculus [31] = assay: Induction of new bone formation in ovariectomized BALB/c mouse model assessed as increase in mineral apposition rate at 1 mg/kg/day, po qd for 8 weeks by bone histomorphometry analysis (Rvb =0.11 um/day); type: functional
Mus musculus [32] = assay: Antiosteoporotic activity in ovariectomized BALB/c mouse model assessed as restoration of ovariectomy-induced reduction in bone volume/trabecular volume at 5 mg/kg/day, po qd for 8 weeks (reference value: 0.45+/-0.07%); type: functional, Trabecula; parameters: scale not given: the % may be the effect or the level left
Calvarial osteoblast [33] = assay: Induction of osteoblastogenesis in mouse calvarial osteoblasts assessed as increase in expression of COL1 gene at 100 pM by qPCR analysis relative to control; type: functional, cell-based

CCOC(=O)C1=C(C)NC2=C(C(=O)CCC2)C1c1cc(C(C)CC)c2oc(=O)c(C(=O)OC)cc2c1 (stereo not drawn)
Concentration for maximum mineralization (Calvarial osteoblast [1]): 100 pM
Activity (Mus musculus [2]): 0.276 micrometer/day
inhibition (Mus musculus [3]): Active
Activity (Mus musculus [4]): 0.294 micrometer/day
Activity (Mus musculus [5]): Active
Activity (Mus musculus [6]): 0.72 mm
inhibition (Mus musculus [7]): Active
EC50 [8]: 1.17 µM
Activity (Calvarial osteoblast [9]): Active
fold change (FC) (Calvarial osteoblast [10]): 1.5
Activity (Mus musculus [11]): 0.32 /millimeter
Activity (Mus musculus [12]): 80%
Activity (Mus musculus [13]): 0.68 mm
Activity (Mus musculus [14]): 2.07%
Activity (Mus musculus [15]): 0.33 um3/um2/day
Activity (Mus musculus [16]): Dose-dependent effect
Activity (Mus musculus [17]): Active
Activity (Mus musculus [18]): Dose-dependent effect
inhibition (Mus musculus [19]): Active
Activity (Calvarial osteoblast [20]): Active
Activity (Calvarial osteoblast [21]): Active
Activity (Calvarial osteoblast [22]): 65%
Activity (Mus musculus [23]): 0.3 /millimeter
Activity (Mus musculus [24]): 0.31 um3/um2/day
inhibition (Mus musculus [25]): Active
Activity (Mus musculus [26]): 0.4 /millimeter
fold change (FC) (Calvarial osteoblast [27]): 1.5
Activity (Calvarial osteoblast [28]): Active
Activity (Mus musculus [29]): Active
Activity (Mus musculus [30]): Active
Activity (Mus musculus [31]): 0.291 micrometer/day
Activity (Mus musculus [32]): 2.33%
Activity (Calvarial osteoblast [33]): Active
